Laboratory results taken from ChEMBL document CHEMBL4339195, “Di-aryl Sulfonamide Motif Adds π-Stacking Bulk in Negative Allosteric Modulators of the NMDA Receptor” (ACS Med Chem Lett, 2019).

Columns and labels:
Assay type in all cases: cell-based
[1] = molecular target: T1, Glutamate NMDA receptor; Grin1/Grin2c (Rattus norvegicus) (UniProt P35439+Q00961); assay: Potency index, ratio of NP11999 IC50 to test compound IC50 for negative allosteric modulation of recombinant rat GluN1/GluN2C expressed in Xenopus laevis oocytes assessed as inhibition of glutamate/glycine-induced current response
[2] = molecular target: T1, Glutamate NMDA receptor; Grin1/Grin2c (Rattus norvegicus); assay: Negative allosteric modulation of recombinant rat GluN1/GluN2C expressed in Xenopus laevis oocytes assessed as inhibition of glutamate/glycine-induced current response at 30 uM at -40 mV holding potential by two-electrode voltage clamp method relative to glutamate/glycine; conditions: values are per cent of control
Method in brief: (§1)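 Oocytes recorded while the drug is co-applied with a maximally effective 100 µM glutamate plus 30 µM glycine. Response is expressed as percent of the glutamate/glycine control. IC50 comes from a Hill fit to the average composite concentration-response curve. 8-16 oocytes from 2-3 frogs per compound and receptor.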

[3] = molecular target: T2, 5-hydroxytryptamine receptor 3A (Rattus norvegicus) (UniProt P35563); assay: Negative allosteric modulation of rat 5HT3A expressed in Xenopus laevis oocytes assessed as inhibition of serotonin-induced current response at 30 uM at -40 mV holding potential by two-electrode voltage clamp method relative to serotonin alone
T2 sequence (whole entry): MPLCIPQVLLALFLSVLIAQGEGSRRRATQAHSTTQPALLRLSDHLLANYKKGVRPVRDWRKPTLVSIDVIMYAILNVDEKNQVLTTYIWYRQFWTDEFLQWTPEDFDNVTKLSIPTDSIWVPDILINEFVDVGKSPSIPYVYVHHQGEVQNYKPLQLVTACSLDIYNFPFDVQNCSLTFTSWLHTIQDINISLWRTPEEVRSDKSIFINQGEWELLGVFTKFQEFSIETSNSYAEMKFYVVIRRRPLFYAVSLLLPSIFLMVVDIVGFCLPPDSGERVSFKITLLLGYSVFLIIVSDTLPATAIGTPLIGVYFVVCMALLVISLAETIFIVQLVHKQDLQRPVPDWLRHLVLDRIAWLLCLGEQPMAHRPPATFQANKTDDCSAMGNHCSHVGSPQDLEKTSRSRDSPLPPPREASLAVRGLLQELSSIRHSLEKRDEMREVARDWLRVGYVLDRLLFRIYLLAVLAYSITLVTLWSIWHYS
Method in brief: (§2)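 Oocyte two-electrode voltage clamp at -40 mV holding. Test compound co-applied with agonist; response given as percent of the mean of control and recovery currents to agonist alone. Agonists: 100 µM glutamate (AMPA, kainate), 100 µM GABA (GABA receptors), 100 µM glycine (glycine receptor), 100 µM serotonin (5-HT3A), 9 µM ATP (P2X), 1 µM acetylcholine (nicotinic).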

[4] = molecular target: Glutamate NMDA receptor; Grin1/Grin2c (Rattus norvegicus, UniProt P35439+Q00961); assay: Negative allosteric modulation of recombinant rat GluN1/GluN2C expressed in Xenopus laevis oocytes assessed as inhibition of glutamate/glycine-induced current response at -40 mV holding potential by two-electrode voltage clamp method; method in brief: as §1
[5] = molecular target: Ionotropic glutamate receptor NMDA 1/2D (Rattus norvegicus) (UniProt P35439+Q62645); assay: Negative allosteric modulation of recombinant rat GluN1/GluN2D expressed in Xenopus laevis oocytes assessed as inhibition of glutamate/glycine-induced current response at 30 uM at -40 mV holding potential by two-electrode voltage clamp method relative to glutamate/glycine; conditions: values are per cent of control; method in brief: as §1
[6] = molecular target: Glutamate NMDA receptor; Grin1/Grin2b (Rattus norvegicus) (UniProt P35439+Q00960); assay: Negative allosteric modulation of recombinant rat GluN1/GluN2B expressed in Xenopus laevis oocytes assessed as inhibition of glutamate/glycine-induced current response at 30 uM at -40 mV holding potential by two-electrode voltage clamp method relative to glutamate/glycine
Method in brief: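 Oocyte voltage clamp at -40 mV. Drug co-applied with 100 µM glutamate plus 30 µM glycine; response given as percent of the average of control and recovery currents to agonist alone.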

[7] = molecular target: Ionotropic glutamate receptor NMDA 1/2D (Rattus norvegicus, UniProt P35439+Q62645); assay: Negative allosteric modulation of recombinant rat GluN1/GluN2D expressed in Xenopus laevis oocytes assessed as inhibition of glutamate/glycine-induced current response at -40 mV holding potential by two-electrode voltage clamp method; method in brief: as §1
[8] = tested on: Glutamate receptor 3 (Homo sapiens), P42263 [L513Y]; assay: Negative allosteric modulation of human GluA3 L513Y mutant expressed in Xenopus laevis oocytes assessed as inhibition of glutamate-induced current response at 30 uM at -40 mV holding potential by two-electrode voltage clamp method relative to glutamate alone; method in brief: as §2
Glutamate receptor 3 (Homo sapiens), P42263 [L513Y], sequence (P42263 whole entry L513Y): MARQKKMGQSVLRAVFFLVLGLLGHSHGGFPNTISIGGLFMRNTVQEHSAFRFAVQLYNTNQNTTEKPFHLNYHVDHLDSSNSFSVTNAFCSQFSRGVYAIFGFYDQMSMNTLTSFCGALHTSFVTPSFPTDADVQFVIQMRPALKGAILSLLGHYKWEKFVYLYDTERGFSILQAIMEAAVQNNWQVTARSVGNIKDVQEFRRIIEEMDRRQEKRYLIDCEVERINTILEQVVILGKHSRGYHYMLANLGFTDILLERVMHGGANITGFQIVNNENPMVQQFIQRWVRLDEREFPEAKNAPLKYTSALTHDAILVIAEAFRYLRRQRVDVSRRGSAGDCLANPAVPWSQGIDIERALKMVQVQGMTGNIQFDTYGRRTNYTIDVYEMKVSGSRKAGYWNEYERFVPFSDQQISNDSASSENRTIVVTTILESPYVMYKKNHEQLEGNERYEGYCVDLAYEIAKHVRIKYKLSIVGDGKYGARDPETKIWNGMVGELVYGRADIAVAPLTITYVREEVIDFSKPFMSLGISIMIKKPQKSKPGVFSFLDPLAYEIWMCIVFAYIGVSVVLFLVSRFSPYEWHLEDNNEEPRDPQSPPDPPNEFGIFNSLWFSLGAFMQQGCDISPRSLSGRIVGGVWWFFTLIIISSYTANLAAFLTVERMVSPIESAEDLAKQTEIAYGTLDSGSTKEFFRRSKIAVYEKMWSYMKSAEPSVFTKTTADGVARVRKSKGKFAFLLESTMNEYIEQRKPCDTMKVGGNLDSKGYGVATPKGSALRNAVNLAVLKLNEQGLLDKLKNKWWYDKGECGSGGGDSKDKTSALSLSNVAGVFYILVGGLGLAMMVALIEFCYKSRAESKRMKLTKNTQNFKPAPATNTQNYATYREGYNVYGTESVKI

CCN(CC)C(=O)Oc1ccc(C(=O)Nc2cccc(CCNS(=O)(=O)c3ccccc3)c2)cc1
Ratio IC50 [1]: < 6
residual activity [2]: 9%
inhibition [3]: 20%
IC50 [4]: 2.4 µM
residual activity [5]: 8.9 to 9%
inhibition [6]: 24%
IC50 [7]: 1.7 µM
inhibition [8]: 86%
